Holding throughout (type): binding
Test [1] has as its system Tel24 human telomeric quadruplex DNA. As to the kind of experiment: UV-thermal melting with telomeric quadruplex DNA. The conditions noted are these: ligand:DNA ratio 4:1; 80 mM KCl; Tm of free Tel24 67 °C.
Test [2] deals with AATT duplex sequence. Description: UV-thermal melting with AT-rich hairpin duplex DNA. The settings on record: ligand:DNA ratio 2:1; 80 mM KCl; Tm of free AATT 69 °C.
The subject of test [3] is (CG)4 duplex sequence. As to the kind of experiment: UV-thermal melting with GC-rich hairpin duplex DNA. The settings on record: ligand:DNA ratio 2:1; 80 mM KCl; Tm of free (CG)4 63 °C. An outline of the steps:
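Duplex melted in 10 mM K₂HPO₄, 80 mM KCl, 3 mM EDTA, pH 7.3, at 2–3 µM single-strand, in 1 cm quartz cuvettes. Ligand was titrated from stock to compound:DNA ratios up to 4:1. Absorbance at 260 nm was followed while heating at 0.5 °C/min. ΔTm was taken at 2:1, reproducible within ±1 °C.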

In the case of `Cn1cc(NC(=O)c2cc(NC(=O)c3cc(NC=O)cn3C)cn2C)cc1C(=O)NCCC(=N)N` [Distamycin], the “∆Tm of Tel24 quadruplex” value in test [1] was “did not show any significant increase”. Besides, in test [2], the “∆Tm of AATT duplex” value was “strong binder”.
As to `COS(=O)(=O)[O-].Cc1cc2c3c([n+](C)c4ccc(F)cc4c3c1)-c1cc(F)ccc1N2C` [RHPS4, 3,11-difluoro-6,8,13-trimethyl-8H-quino[4,3,2-kl] acridinium methosulfate], the “∆Tm of Tel24 quadruplex” value in test [1] is on record as “very similar melting values as DB832”. Besides, the “∆Tm of AATT duplex” value in test [2] was “very little affinity”. In addition, the “∆Tm of (CG)4 duplex” value in test [3] is given as “very little affinity”.

These data come from PMC3865530 (Current pharmaceutical design, 2012).
